Reference: ChEMBL document CHEMBL5724801, “EUbOPEN Chemogenomics Library - Multiplex” (2024)
Several values for one entry are separate records, joined by “and”; a condition that tells them apart may be missing. Identical values can stand only once.

tested on: Fibroblast; assay: Multiplex assay against human fibroblast; type: toxicity, cell-based; conditions: 12 h, 1 µM, compound concentration 1 uM
How it was run: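 Per cents of healthy-nucleus cells form the tubulin, mitochondrial-mass and membrane-permeability phenotype values. Live cells were stained at seeding with Hoechst33342, BioTracker Green Microtubule Cytoskeleton Dye, MitoTracker Red and Annexin V Alexa Fluor 680. After compound addition they were imaged on a CQ1 microscope at 37°C and 5% CO2, and CellPathfinder machine-learning gating split them into Hoechst high-intensity objects or normal cells, normal cells into healthy, pyknosed or fragmented nuclei, and pyknosed cells into mitotic or apoptotic.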

Row | SMILES | Population Apoptotic (%) | Population Fragmented Nuclei (%) | Population Healthy Nuclei (%) | Population Hoechst High Intensity Objects (%) | Population Membrane Permeable-Phenotype (%) | Population Mitochondria Different-Phenotype (%) | Population Mitotic Cells (%) | Population Normal (%) | Population Pyknosed Nuclei (%) | Population Tubulin-Different-Phenotype (%)
1 | COC(c1ccccc1)(c1ccccc1)[C@H](Oc1nc(C)cc(C)n1)C(=O)O [AMBRISENTAN] | 68% and 30% | 13% and 18% | 66% and 56% | 1% and 4% | 0% and 1% | 4% and 6% | 31% and 69% | 98% and 95% | 19% and 25% | 29% and 37%
2 | CC(C)[C@H](C(=O)Nc1ccc(C(=O)NO)cc1)c1ccccc1 [AR-42] | 28.12% and 16.67% | 8.81% and 7.87% | 74.61% and 85.39% | 0% | 3.47% and 2.63% | 4.17% and 7.89% | 71.88% and 83.33% | 100% | 16.58% and 6.74% | 4.17% and 7.24%

same assay, conditions: 12 h, 1 µM, compound concentration 1 uM

Row | SMILES | Total Cell Count
3 | COC(c1ccccc1)(c1ccccc1)[C@H](Oc1nc(C)cc(C)n1)C(=O)O [AMBRISENTAN] | 97 and 163
4 | CC(C)[C@H](C(=O)Nc1ccc(C(=O)NO)cc1)c1ccccc1 [AR-42] | 193 and 178

same assay, conditions: 12 h, 10 µM, compound concentration 10 uM

Row | SMILES | Population Apoptotic (%) | Population Healthy Nuclei (%) | Population Hoechst High Intensity Objects (%) | Population Membrane Permeable-Phenotype (%) | Population Mitochondria Different-Phenotype (%) | Population Mitotic Cells (%) | Population Normal (%) | Population Pyknosed Nuclei (%) | Population Tubulin-Different-Phenotype (%) | Total Cell Count
5 | COC(c1ccccc1)(c1ccccc1)[C@H](Oc1nc(C)cc(C)n1)C(=O)O [AMBRISENTAN] | 56% and 33% | 70% and 25% | 5% and 4% | 0% and 5% | 11% and 0% | 43% and 66% | 94% and 95% | 21% and 34% | 25% and 35% | 145 and 82
6 | CC(C)[C@H](C(=O)Nc1ccc(C(=O)NO)cc1)c1ccccc1 [AR-42] | 32% and 26.67% | 76.17% and 88.74% | 0% | 6.8% and 2.54% | 5.44% and 5.58% | 68% and 73.33% | 100% | 12.95% and 6.76% | 7.48% and 5.58% | 193 and 222

same assay, conditions: 12 h, 10 µM, compound concentration 10 uM

Row | SMILES | Population Fragmented Nuclei (%)
7 | CC(C)[C@H](C(=O)Nc1ccc(C(=O)NO)cc1)c1ccccc1 [AR-42] | 10.88% and 4.5%

same assay, conditions: 24 h, 1 µM, compound concentration 1 uM

Row | SMILES | Population Apoptotic (%) | Population Fragmented Nuclei (%) | Population Healthy Nuclei (%) | Population Hoechst High Intensity Objects (%) | Population Membrane Permeable-Phenotype (%) | Population Mitochondria Different-Phenotype (%) | Population Mitotic Cells (%) | Population Normal (%) | Population Pyknosed Nuclei (%) | Population Tubulin-Different-Phenotype (%)
8 | COC(c1ccccc1)(c1ccccc1)[C@H](Oc1nc(C)cc(C)n1)C(=O)O [AMBRISENTAN] | 62% and 34% | 15% and 14% | 67% and 62% | 2% and 5% | 0% and 3% | 4% and 3% | 37% and 65% | 97% and 94% | 17% and 23% | 38%
9 | CC(C)[C@H](C(=O)Nc1ccc(C(=O)NO)cc1)c1ccccc1 [AR-42] | 40% and 44.44% | 11.98% and 8.95% | 80.21% and 86.32% | 0% | 2.6% and 3.05% | 2.6% and 3.66% | 60% and 55.56% | 100% | 7.81% and 4.74% | 1.95% and 1.83%

same assay, conditions: 24 h, 1 µM, compound concentration 1 uM

Row | SMILES | Total Cell Count
10 | COC(c1ccccc1)(c1ccccc1)[C@H](Oc1nc(C)cc(C)n1)C(=O)O [AMBRISENTAN] | 95 and 158
11 | CC(C)[C@H](C(=O)Nc1ccc(C(=O)NO)cc1)c1ccccc1 [AR-42] | 192 and 190

same assay, conditions: 24 h, 10 µM, compound concentration 10 uM

Row | SMILES | Population Apoptotic (%) | Population Healthy Nuclei (%) | Population Hoechst High Intensity Objects (%) | Population Membrane Permeable-Phenotype (%) | Population Mitochondria Different-Phenotype (%) | Population Mitotic Cells (%) | Population Normal (%) | Population Pyknosed Nuclei (%) | Population Tubulin-Different-Phenotype (%) | Total Cell Count
12 | COC(c1ccccc1)(c1ccccc1)[C@H](Oc1nc(C)cc(C)n1)C(=O)O [AMBRISENTAN] | 69% and 27% | 68% and 27% | 7% and 5% | 0% and 5% | 11% and 10% | 30% and 72% | 92% and 94% | 18% and 26% | 29% and 36% | 149 and 73
13 | CC(C)[C@H](C(=O)Nc1ccc(C(=O)NO)cc1)c1ccccc1 [AR-42] | 50% and 57.14% | 79.19% and 83.69% | 0% | 3.65% and 0% | 4.38% and 6.67% | 50% and 42.86% | 100% | 9.25% and 6.01% | 3.65% and 2.56% | 173 and 233

same assay, conditions: 24 h, 10 µM, compound concentration 10 uM

Row | SMILES | Population Fragmented Nuclei (%)
14 | CC(C)[C@H](C(=O)Nc1ccc(C(=O)NO)cc1)c1ccccc1 [AR-42] | 11.56% and 10.3%

same assay, conditions: 48 h, 1 µM, compound concentration 1 uM

Row | SMILES | Population Apoptotic (%) | Population Fragmented Nuclei (%) | Population Healthy Nuclei (%) | Population Hoechst High Intensity Objects (%) | Population Membrane Permeable-Phenotype (%) | Population Mitochondria Different-Phenotype (%) | Population Mitotic Cells (%) | Population Normal (%) | Population Pyknosed Nuclei (%) | Population Tubulin-Different-Phenotype (%)
15 | COC(c1ccccc1)(c1ccccc1)[C@H](Oc1nc(C)cc(C)n1)C(=O)O [AMBRISENTAN] | 60% and 61% | 19% and 24% | 64% and 54% | 4% and 0% | 1% and 4% | 5% and 10% | 40% and 38% | 95% and 99% | 16% and 20% | 28% and 42%
16 | CC(C)[C@H](C(=O)Nc1ccc(C(=O)NO)cc1)c1ccccc1 [AR-42] | 37.5% and 50% | 15.15% and 11.46% | 76.77% and 82.29% | 0% | 1.32% and 1.27% | 19.74% and 7.59% | 62.5% and 50% | 100% | 8.08% and 6.25% | 2.63% and 3.8%

same assay, conditions: 48 h, 1 µM, compound concentration 1 uM

Row | SMILES | Total Cell Count
17 | COC(c1ccccc1)(c1ccccc1)[C@H](Oc1nc(C)cc(C)n1)C(=O)O [AMBRISENTAN] | 93 and 154
18 | CC(C)[C@H](C(=O)Nc1ccc(C(=O)NO)cc1)c1ccccc1 [AR-42] | 198 and 192

same assay, conditions: 48 h, 10 µM, compound concentration 10 uM

Row | SMILES | Population Apoptotic (%) | Population Healthy Nuclei (%) | Population Hoechst High Intensity Objects (%) | Population Membrane Permeable-Phenotype (%) | Population Mitochondria Different-Phenotype (%) | Population Mitotic Cells (%) | Population Normal (%) | Population Pyknosed Nuclei (%) | Population Tubulin-Different-Phenotype (%) | Total Cell Count
19 | COC(c1ccccc1)(c1ccccc1)[C@H](Oc1nc(C)cc(C)n1)C(=O)O [AMBRISENTAN] | 61% and 71% | 71% and 31% | 7% and 3% | 1% and 0% | 10% and 0% | 38% and 28% | 92% and 96% | 13% and 18% | 34% and 62% | 145 and 79
20 | CC(C)[C@H](C(=O)Nc1ccc(C(=O)NO)cc1)c1ccccc1 [AR-42] | 31.48% and 89.58% | 52.97% and 64.92% | 0% | 1.02% and 3.23% | 21.43% and 8.06% | – | 100% | 29.19% and 25.13% | – | 185 and 191

same assay, conditions: 48 h, 10 µM, compound concentration 10 uM

Row | SMILES | Population Fragmented Nuclei (%)
21 | CC(C)[C@H](C(=O)Nc1ccc(C(=O)NO)cc1)c1ccccc1 [AR-42] | 17.84% and 9.95%
